From ChEMBL document CHEMBL2157981, “Synthesis of new antimicrobial pyrrolo[2,1-a]isoquinolin-3-ones” (2012) come the findings set out here.

One assay relates to Bacillus cereus. Put plainly: Bactericidal activity against Bacillus cereus CECT 148 at 0.2 mg/disk after 24 hrs by agar diffusion assay. In kind it is functional. Summed up:
(§1)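 Each bacterium, kept as 24-h cultures on solid-medium slants, was reactivated in Nutrient Broth for 24 h at 28 or 37 °C depending on species. 1 mL of this suspension was plated and overlaid with 15 mL Plate Count Agar. Once the agar solidified, five paper disks loaded with test product were applied. Plates were incubated 24 h in the dark at 28 or 37 °C by species.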

The test system of another assay is Staphylococcus aureus. Put plainly: Bactericidal activity against Staphylococcus aureus CECT 86 at 0.2 mg/disk after 24 hrs by agar diffusion assay. In kind it is functional. The gist of the method: as §1
Another assay has as its system Enterococcus faecalis. The assay is described as follows: Bactericidal activity against Enterococcus faecalis CECT 481 at 0.2 mg/disk after 24 hrs by agar diffusion assay. It is filed as functional. Summed up: as §1
Another assay relates to Salmonella typhi. Put plainly: Bactericidal activity against Salmonella typhi CECT 409 at 0.2 mg/disk after 24 hrs by agar diffusion assay. In kind it is functional. Particulars: for Activity: Salmonella enterica subsp. enterica serovar Typhi. Summed up: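 Bacteria from 24-h slant cultures reactivated in Nutrient Broth for 24 h at 28 or 37 °C depending on strain. 1 mL of suspension was placed in a plate and overlaid with 15 mL Plate Count Agar. After solidification, five paper disks loaded with compound were applied. Plates were incubated 24 h in the dark at 28 or 37 °C depending on strain.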

Assay [1] deals with Escherichia coli. Put plainly: Bactericidal activity against Escherichia coli CECT 405 at 0.2 mg/disk after 24 hrs by agar diffusion assay. It is filed as functional. The gist of the method: as §1
The test system of assay [2] is Escherichia coli. Put plainly: Bactericidal activity against Escherichia coli CECT 100 at 0.2 mg/disk after 24 hrs by agar diffusion assay. In kind it is functional. Summed up:
as §1

The subject of assay [3] is Pectobacterium carotovorum. Put plainly: Bactericidal activity against Erwinia carotovora CECT 225 at 0.2 mg/disk after 24 hrs by agar diffusion assay. In kind it is functional. Summed up:
as §1

Assay [4] has as its system Aspergillus parasiticus. Put plainly: Fungicidal activity against Aspergillus parasiticus CECT 2681 at 0.4 mg/disk after 48 hrs by agar diffusion assay. It is filed as functional, organism-based. The gist of the method: (§2)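 Fungi were grown 7 days at 28 °C on PDA, then suspended in 0.05% Tween 80 in sterile water to about 10^6 conidia/mL. 1 mL was mixed into 15 mL PDA. After setting, four 0.5 cm paper disks impregnated with test product were added. Controls were solvent-only disks and benomyl disks, dosed per fungus. The read-out was the no-growth inhibition zone (mm), as the mean ± SE of three independent experiments.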

The subject of assay [5] is Trichoderma viride. The assay is described as follows: Fungicidal activity against Trichoderma viride CECT 2423 at 0.4 mg/disk after 48 hrs by agar diffusion assay. It is filed as functional, organism-based. Summed up:
as §2

Assay [6] has as its system Fusarium culmorum. Put plainly: Fungicidal activity against Fusarium culmorum CCM 172 at […] after 48 hrs by agar diffusion assay. It is filed as functional, organism-based. As to conditions: 0.4 mg/disk. The gist of the method:
as §2

The test system of assay [7] is Phytophthora citrophthora. The assay is described as follows: Fungicidal activity against Phytophthora citrophthora CECT 2353 at 0.4 mg/disk after 48 hrs by agar diffusion assay. In kind it is functional, organism-based. The gist of the method:
as §2

Assay [8] concerns Geotrichum candidum. Put plainly: Fungicidal activity against Geotrichum candidum CCM 245 at 0.4 mg/disk after 48 hrs by agar diffusion assay. It is filed as functional, organism-based. Summed up:
as §2

Assay [9] deals with Trichoderma viride. Put plainly: Fungicidal activity against Trichoderma viride CECT 2423 at 0.2 mg/disk after 48 hrs by agar diffusion assay. It is filed as functional. Summed up:
as §2

The subject of assay [10] is Fusarium culmorum. Put plainly: Fungicidal activity against Fusarium culmorum CCM 172 at 0.2 mg/disk after 48 hrs by agar diffusion assay. In kind it is functional. The gist of the method: as §2
For assay [11], the system named is Phytophthora citrophthora. The assay is described as follows: Fungicidal activity against Phytophthora citrophthora CECT 2353 at 0.2 mg/disk after 48 hrs by agar diffusion assay. In kind it is functional. The gist of the method: as §2
In assay [12] the test system is Geotrichum candidum. The assay is described as follows: Fungicidal activity against Geotrichum candidum CCM 245 at 0.2 mg/disk after 48 hrs by agar diffusion assay. It is filed as functional. Summed up: as §2
The test system of assay [13] is Aspergillus parasiticus. Put plainly: Fungicidal activity against Aspergillus parasiticus CECT 2681 at 0.2 mg/disk after 48 hrs by agar diffusion assay. It is filed as functional. Summed up:
as §2

Activity calls are given as the source filed them. The rule behind the calls is not given here.

`O=C(COc1cc2c(cc1OCC(=O)Nc1ccccc1)C1CCC(=O)N1CC2)Nc1ccccc1` (stereo not drawn): the result in the assay with Bacillus cereus, in the assay with Staphylococcus aureus, with Enterococcus faecalis, with Salmonella typhi, in the assay with Escherichia coli [1] and in the assay on Escherichia coli [2] was inactive. Besides, the result (in [3]; in the assay with Aspergillus parasiticus [4]; in the assay with Trichoderma viride [5]; in the assay with Fusarium culmorum [6]; in assay [7]; in the assay on Geotrichum candidum [8]) was inactive.
As to `O=C1CCC2c3ccc(OCc4ccccc4)cc3CCN12` (stereo not drawn), the “inhibition zone (IZ)” value in the assay on Bacillus cereus was 8.66 mm; with Staphylococcus aureus, 0 mm; in the assay on Enterococcus faecalis, 6.83 mm; in the assay on Salmonella typhi, 6 mm; with Escherichia coli [1], 6.33 mm; in the assay on Escherichia coli [2], 0 mm. Moreover, the “inhibition zone (IZ)” value in [3] stood at 7.26 mm; in the assay with Trichoderma viride [9], 6 mm; in the assay with Fusarium culmorum [10] it was 12 mm; in assay [11] it was 11.33 mm; with Geotrichum candidum [12], 6.16 mm; in the assay on Aspergillus parasiticus [13], 6.83 mm.
`O=C1CCC2c3ccc(O)cc3CCN12` (stereo not drawn): the “inhibition zone (IZ)” value is given as 7.5 mm with Bacillus cereus; 0 mm with Staphylococcus aureus; 0 mm in the assay with Enterococcus faecalis; 0 mm in the assay on Salmonella typhi; 0 mm in the assay with Escherichia coli [1]; 0 mm in the assay with Escherichia coli [2]. Further, in [3], the “inhibition zone (IZ)” value amounted to 0 mm. In addition, the outcome (in the assay on Trichoderma viride [9]; in the assay with Fusarium culmorum [10]; in assay [11]; in the assay on Geotrichum candidum [12]; with Aspergillus parasiticus [13]) was inactive.
For `O=C(COc1ccc2c(c1)CCN1C(=O)CCC21)N1CCCCC1` (stereo not drawn), the outcome with Bacillus cereus, with Staphylococcus aureus, in the assay with Enterococcus faecalis, with Salmonella typhi, in the assay with Escherichia coli [1] and in the assay with Escherichia coli [2] was inactive. For the same molecule, the result (in assay [3]; in the assay on Trichoderma viride [9]; in the assay with Fusarium culmorum [10]; in assay [11]; with Geotrichum candidum [12]; with Aspergillus parasiticus [13]) was inactive.
On to `COc1cc2c(cc1Cl)CCN1C(=O)CCC21` (stereo not drawn), for which the “inhibition zone (IZ)” value in the assay on Bacillus cereus came to 7.33 mm; in the assay with Staphylococcus aureus it was 7.83 mm; with Enterococcus faecalis it was 6.83 mm; with Escherichia coli [1], 6.83 mm; with Escherichia coli [2], 6.16 mm; in assay [3] it was 10.33 mm. Besides, the “inhibition zone (IZ)” value in the assay with Trichoderma viride [9] was 0 mm; in the assay on Fusarium culmorum [10] it was 7.5 mm; in assay [11], 6.83 mm; with Geotrichum candidum [12], 6.33 mm; with Aspergillus parasiticus [13], 7.5 mm.
In the case of `CCNC(=O)Oc1cc2c(cc1Cl)CCN1C(=O)CCC21` (stereo not drawn), the result with Bacillus cereus, in the assay with Staphylococcus aureus, in the assay on Enterococcus faecalis, with Salmonella typhi, in the assay on Escherichia coli [1] and with Escherichia coli [2] was inactive. The outcome (in [3]; in the assay on Aspergillus parasiticus [4]; with Trichoderma viride [5]; in the assay on Fusarium culmorum [6]; in [7]; with Geotrichum candidum [8]) was inactive.
As for `CN(C)[C@@H]1C(O)=C(C(N)=O)C(=O)[C@@]2(O)C(O)=C3C(=O)c4c(O)cccc4[C@@](C)(O)[C@H]3C[C@@H]12` [TETRACYCLINE], the “inhibition zone (IZ)” value with Bacillus cereus was found to be 24.33 mm; with Staphylococcus aureus it was 27 mm; in the assay on Enterococcus faecalis it was 26 mm; in the assay with Escherichia coli [1], 25.66 mm; in the assay on Escherichia coli [2] it was 25.66 mm; in assay [3] it was 13.33 mm.
For the molecule `O=C(COc1ccc2c(c1)CCN1C(=O)CCC21)Nc1ccccc1` (stereo not drawn), the “inhibition zone (IZ)” value in the assay with Bacillus cereus was 8.83 mm; in the assay on Staphylococcus aureus, 0 mm; with Enterococcus faecalis it was 7.33 mm; in the assay with Escherichia coli [1] it was 7.5 mm; with Escherichia coli [2], 0 mm; in assay [3] it was 8 mm. Also, the outcome (in the assay with Trichoderma viride [9]; in the assay on Fusarium culmorum [10]; in [11]; in the assay on Geotrichum candidum [12]; with Aspergillus parasiticus [13]) was inactive.
Regarding `O=C1CCC2c3cc(O)c(O)cc3CCN12` (racemic), the “inhibition zone (IZ)” value with Bacillus cereus was 6.66 mm; in the assay on Staphylococcus aureus, 0 mm; with Enterococcus faecalis it was 0 mm; with Salmonella typhi, 0 mm; in the assay with Escherichia coli [1] it was 0 mm; in the assay on Escherichia coli [2], 0 mm. Moreover, the “inhibition zone (IZ)” value in assay [3] is 0 mm. Also, the outcome (in the assay on Aspergillus parasiticus [4]; in the assay on Trichoderma viride [5]; in the assay with Fusarium culmorum [6]; in assay [7]; with Geotrichum candidum [8]) was inactive.
As for `O=C1CCC2c3cc(O)c(Cl)cc3CCN12` (stereo not drawn), the result with Bacillus cereus, in the assay on Staphylococcus aureus, with Enterococcus faecalis, in the assay on Salmonella typhi, in the assay with Escherichia coli [1] and in the assay on Escherichia coli [2] was inactive. In addition, the outcome (in [3]; in the assay with Aspergillus parasiticus [4]; in the assay with Trichoderma viride [5]; in the assay on Fusarium culmorum [6]; in [7]; in the assay on Geotrichum candidum [8]) was inactive.
Consider `O=C1CCC2c3cc(OCc4ccc(F)cc4)c(OCc4ccc(F)cc4)cc3CCN12` (stereo not drawn), for which the “inhibition zone (IZ)” value in the assay with Bacillus cereus came to 7.33 mm; in the assay with Staphylococcus aureus, 0 mm; in the assay with Enterococcus faecalis it was 6.33 mm; in the assay with Salmonella typhi, 5.83 mm; with Escherichia coli [1] it was 6.83 mm; in the assay with Escherichia coli [2], 0 mm. In addition, in assay [3], the “inhibition zone (IZ)” value came out at 7 mm. For the same molecule, the result (in the assay on Aspergillus parasiticus [4]; in the assay with Trichoderma viride [5]; in the assay on Fusarium culmorum [6]; in assay [7]; in the assay with Geotrichum candidum [8]) was inactive.
Consider `O=C1CCC2c3ccc(OCc4ccc(F)cc4)cc3CCN12` (stereo not drawn), for which the “inhibition zone (IZ)” value was 7.5 mm with Bacillus cereus; 6.33 mm with Staphylococcus aureus; 0 mm in the assay on Enterococcus faecalis; 0 mm in the assay on Salmonella typhi; 6.16 mm with Escherichia coli [1]; 0 mm in the assay on Escherichia coli [2]. Further, the “inhibition zone (IZ)” value in assay [3] is recorded as 8 mm; in the assay with Trichoderma viride [9] it was 8.1 mm; with Fusarium culmorum [10] it was 10.5 mm; in [11], 10.66 mm; in the assay on Geotrichum candidum [12] it was 7 mm; in the assay with Aspergillus parasiticus [13], 7.83 mm.
With `CCNC(=O)Oc1ccc2c(c1)CCN1C(=O)CCC21` (stereo not drawn), the “inhibition zone (IZ)” value came out at 6.5 mm in the assay with Bacillus cereus; 0 mm in the assay on Staphylococcus aureus; 8.5 mm in the assay on Enterococcus faecalis; 7.5 mm in the assay with Salmonella typhi; 6.83 mm with Escherichia coli [1]; 6.33 mm in the assay on Escherichia coli [2]. For the same molecule, the “inhibition zone (IZ)” value in assay [3] is 8.83 mm; in the assay with Trichoderma viride [9] it was 0 mm; in the assay on Fusarium culmorum [10], 0 mm; in assay [11], 9.66 mm; with Geotrichum candidum [12], 0 mm; in the assay on Aspergillus parasiticus [13], 0 mm.
